From article PMC8830364 (Bioorganic & medicinal chemistry letters, 2021) come the findings set out here.

The target in data set [1] is T1, Human neutrophil elastase (HNE) (Homo sapiens, UniProt P08246).
T1 sequence (P08246 30-267): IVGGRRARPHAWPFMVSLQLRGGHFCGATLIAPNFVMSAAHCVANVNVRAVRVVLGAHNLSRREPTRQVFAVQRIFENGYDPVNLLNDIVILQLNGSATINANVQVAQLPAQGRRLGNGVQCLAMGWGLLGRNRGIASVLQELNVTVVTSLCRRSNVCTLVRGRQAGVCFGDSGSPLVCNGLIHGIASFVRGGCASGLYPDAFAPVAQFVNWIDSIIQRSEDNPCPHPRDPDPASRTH
Briefly: HNE inhibitory activity. The class given is biochemical. To be noted: for HNE inhibitory activity (in words): as described.

Data set [2] is described as follows: Chemical stability in human plasma. In kind it is in vitro ADME. To be noted: pooled human plasma, 37 °C; for Stability in human plasma (in words): 2.5 μM, 0, 30, 60, 120 min; for Half time in human plasma: 2.5 μM, 0-120 min. The method in brief:
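Test compound at 2.5 μM (below its K_M) incubated in pooled plasma from healthy volunteers at 37 °C, in triplicate, sampled at 0, 30, 60 and 120 min. Remaining analyte was quantified by LC-MS/MS in MRM mode. Degradation was treated as first-order: the slope of ln(concentration) versus time gave the rate constant k, from which t1/2 was calculated.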

A short description of data set [3]: Stability in aqueous buffer. The class given is physicochemical. To be noted: for half-life: Half-life (t1/2) for the spontaneous hydrolysis.

What is called Ki is a measure of affinity in units of concentration, obtained from inhibition or displacement. Broadly, the half-life is how long it takes for the measured level to halve. Low readings indicate rapid decline, high ones slow decline.

As for `O=C1CCCc2nn(Cc3cccc(C(F)(F)F)c3)cc21` [Compound 6d], in data set [1], the inhibition constant (Ki) is above 50 µM and the “HNE inhibitory activity (in words)” value was “complete inactivity”. Also, the “Stability in human plasma (in words)” value in data set [2] was “maintained their spiked concentration for all of the incubation times”.
In the case of `Cc1cccc(C(=O)n2cc3c(n2)CCCC3=O)c1` [Compound 6a], in data set [2], the “Stability in human plasma (in words)” value was “rapid degradation rate” and the “Half time in human plasma” value is recorded as around 6 min.
As for `CC(C)(C)OC(=O)n1cc2c(n1)CCC(Br)C2=O` (stereo not drawn) [Compound 9e], in data set [1], the Ki is above 50 µM and the “HNE inhibitory activity (in words)” value is given as “low active or devoid of HNE inhibitory activity”.
`O=C(C1CC1)n1cc2c(n1)CCC(Br)(Br)C2=O` [Compound 9b, 5,5-dibromo-2-(cyclopropanecarbonyl)-2,5,6,7-tetrahydro-4H-indazol-4-one] returned a half-life in data set [3] of 235 ± 18.2 min.
The compound `CC(C)(C)OC(=O)N1CCN(C(=O)Cn2ncc3c2CCCC3=O)CC1` [Compound 7g] registered an inhibitory constant (Ki) in data set [1] above 50 µM.
In data set [1], `CC(C)(C)OC(=O)N1CCN(C(=O)Cn2cc3c(n2)CCCC3=O)CC1` [Compound 6g] registered an inhibition constant Ki above 50 µM.
For `O=C1CCCc2nn(CC(=O)N3CCNCC3)cc21` [Compound 6h], the inhibitory constant (Ki) in data set [1] was above 50 µM.
Turning to `O=C1CCCc2c1cnn2Cc1ccccc1` [Compound 7e], in data set [1], the inhibitory constant (Ki) was above 50 µM and the “HNE inhibitory activity (in words)” value is on record as “complete inactivity”.
Consider `O=C(NC1CCCc2c1cnn2-c1ccccc1)C1CC1` (stereo not drawn) [Compound 14b], for which the Ki in data set [1] was above 50 µM.
As for `O=C1CCCc2nn(-c3cccc(C(F)(F)F)c3)cc21` [Compound 6c], in data set [1], the Ki is above 50 µM and the “HNE inhibitory activity (in words)” value is recorded as “complete inactivity”.
Consider `O=C1CCCc2c1cnn2Cc1cccc(C(F)(F)F)c1` [Compound 7d], for which, in data set [1], the Ki is above 50 µM and the “HNE inhibitory activity (in words)” value is “complete inactivity”. Moreover, the “Stability in human plasma (in words)” value in data set [2] is reported as “maintained their spiked concentration for all of the incubation times”.
In the case of `O=C1c2cnn(CC(=O)N3CCN(c4ccccc4)CC3)c2CCC1Br` (stereo not drawn) [Compound 10d], in data set [1], the Ki was above 50 µM and the “HNE inhibitory activity (in words)” value is reported as “low active or devoid of HNE inhibitory activity”.
In the case of `Cc1cccc(C(=O)n2ncc3c2CCCC3=O)c1` [Compound 7a], in data set [2], the “Stability in human plasma (in words)” value is listed as “rapid degradation rate” and the “Half time in human plasma” value was around 6 min.
In the case of `O=C(C1CC1)N(C(=O)C1CC1)C1CCCc2c1cnn2-c1ccccc1` (stereo not drawn) [Compound 14a], in data set [1], the inhibition constant (Ki) is above 50 µM.
Turning to `O=C1CCCc2nn(Cc3ccccc3)cc21` [Compound 6e], in data set [1], the inhibition constant Ki is above 50 µM and the “HNE inhibitory activity (in words)” value is on record as “complete inactivity”.
With `O=C1c2cnn(C(=O)C3CC3)c2CCC1Br` (stereo not drawn) [Compound 10a], in data set [3], the “Half-life (t1/2) for the spontaneous hydrolysis” value is 38.7 ± 4.1 min and the half-life worked out at 53.9 min.
For the compound `O=C1CCCc2c1cnn2-c1cccc(C(F)(F)F)c1` [Compound 7c], in data set [1], the inhibitory constant (Ki) was above 50 µM and the “HNE inhibitory activity (in words)” value was “complete inactivity”.
Turning to `O=C1c2cn(CC(=O)N3CCN(c4ccccc4)CC3)nc2CCC1Br` (stereo not drawn) [Compound 9f], in data set [1], the inhibition constant Ki was above 50 µM and the “HNE inhibitory activity (in words)” value is recorded as “low active or devoid of HNE inhibitory activity”.
Regarding `Cc1cccc(C(=O)NC2CCCc3c2cnn3-c2ccccc2)c1` (stereo not drawn) [Compound 14c], in data set [1], the Ki was above 50 µM.
